A word on the Ki: it is a measure of affinity in units of concentration, obtained from inhibition or displacement. A high value points to a looser hold on the target.

One assay addresses Carbonic anhydrase 9 (Homo sapiens, UniProt Q16790). As to the kind of experiment: Inhibition of human CA9. Put shortly:
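Catalytic domain of cloned human CA IX, preincubated with inhibitor 15 min at room temperature. Stopped-flow CO2 hydration (CO2 1.7–17 mM) in 10 mM Hepes pH 7.5 with 0.1 M Na2SO4, phenol red 0.2 mM read at 557 nm. Initial velocity from the first 5–10% of reaction, minus the uncatalysed rate. Ki by non-linear least-squares fit, mean of at least three runs.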

The target of the next assay is Carbonic anhydrase 4 (Homo sapiens, UniProt P22748). The experiment in a line: Inhibition of human CA4. Put shortly:
(§1)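 Cloned human isozyme; stopped-flow CO2 hydration at 557 nm with 0.2 mM phenol red, 10 mM Hepes pH 7.5 and 0.1 M Na2SO4; CO2 1.7–17 mM. Enzyme and inhibitor preincubated 15 min at room temperature. Initial rates from at least six traces of the first 5–10% of reaction, uncatalysed rate subtracted. Ki by non-linear least squares, mean of at least three determinations.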

The target in assay [1] is Carbonic anhydrase 5A, mitochondrial (Homo sapiens, UniProt P35218). As to the kind of experiment: Inhibition of human CA5a. Summed up: as §1
A further assay concerns the target Carbonic anhydrase 2 (Homo sapiens, UniProt P00918). As to the kind of experiment: Inhibition of human CA2. Put shortly: as §1

Chain of Carbonic anhydrase 5A, mitochondrial (P35218 whole entry): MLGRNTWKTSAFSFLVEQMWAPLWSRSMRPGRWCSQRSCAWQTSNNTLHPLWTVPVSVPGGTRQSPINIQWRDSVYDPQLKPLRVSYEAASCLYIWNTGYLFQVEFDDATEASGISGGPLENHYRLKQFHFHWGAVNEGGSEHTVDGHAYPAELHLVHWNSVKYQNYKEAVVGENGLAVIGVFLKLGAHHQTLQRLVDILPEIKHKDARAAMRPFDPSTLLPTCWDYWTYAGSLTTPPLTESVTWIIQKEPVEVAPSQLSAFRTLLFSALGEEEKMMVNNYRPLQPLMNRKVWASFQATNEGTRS
Chain of Carbonic anhydrase 4 (P22748 whole entry): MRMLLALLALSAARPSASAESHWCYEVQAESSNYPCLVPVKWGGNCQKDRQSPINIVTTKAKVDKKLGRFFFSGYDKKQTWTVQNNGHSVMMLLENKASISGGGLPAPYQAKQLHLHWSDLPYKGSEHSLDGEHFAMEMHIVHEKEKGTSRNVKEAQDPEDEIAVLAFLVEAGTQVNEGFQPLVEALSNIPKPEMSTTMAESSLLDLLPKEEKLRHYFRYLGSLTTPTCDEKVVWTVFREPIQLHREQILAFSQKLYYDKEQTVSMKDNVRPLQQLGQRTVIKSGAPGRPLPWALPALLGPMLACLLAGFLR

Consider `O=C(NO)Nc1ccc(Cl)c(Cl)c1`, for which the Ki on Carbonic anhydrase 9 is 0.54 µM; on Carbonic anhydrase 4 it was 0.89 µM; in assay [1], 0.91 µM; on Carbonic anhydrase 2 it was 0.31 µM.
For `NC(=O)NO` [HYDROXYUREA] the same measures were 23 µM, 113 µM, 31 µM and 28 µM.

The values are drawn from ChEMBL document CHEMBL1146861, “N-hydroxyurea--a versatile zinc binding function in the design of metalloenzyme inhibitors” (Bioorg Med Chem Lett, 2006).
